In ChEMBL document CHEMBL1124811, “Cyclic hexapeptide oxytocin antagonists. Potency-, selectivity-, and solubility-enhancing modifications” (J Med Chem, 1990):
≈ marks a conversion by molar mass, not a printed value. Non-standard residues stand in square brackets, D forms with d. Residues, ends and D or L forms follow the SMILES beside them. Piz(1,6-dehydro) = O=C(O)[C@@H]1CCC=NN1; dPiz(1,6-dehydro) = O=C(O)[C@H]1CCC=NN1; dNMeF = CN[C@H](Cc1ccccc1)C(=O)O; Pip = O=C(O)[C@@H]1CCCCN1; dPip = O=C(O)[C@H]1CCCCN1; Orn = NCCC[C@H](N)C(=O)O

Key:
Oxytocin receptor = target: T1, Oxytocin receptor (Rattus norvegicus, UniProt P70536); test: Inhibition of [3H]- oxytocin binding to rat uterine Oxytocin receptor
T1 sequence (P70536 whole entry): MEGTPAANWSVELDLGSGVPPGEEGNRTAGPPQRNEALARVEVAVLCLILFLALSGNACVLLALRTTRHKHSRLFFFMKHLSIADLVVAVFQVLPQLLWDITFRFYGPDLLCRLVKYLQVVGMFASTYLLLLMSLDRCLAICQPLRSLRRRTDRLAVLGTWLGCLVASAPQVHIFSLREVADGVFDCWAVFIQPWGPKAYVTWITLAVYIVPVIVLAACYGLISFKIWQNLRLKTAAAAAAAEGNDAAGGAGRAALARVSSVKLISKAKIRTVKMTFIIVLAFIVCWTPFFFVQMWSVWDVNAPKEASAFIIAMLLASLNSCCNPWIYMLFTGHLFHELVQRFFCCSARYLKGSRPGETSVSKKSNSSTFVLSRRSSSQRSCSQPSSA
Method in brief: (§1)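 Radioligand competition binding. Ki derived from IC50 values from competition curves; reported as group means ± SEM of three or more replicate determinations unless noted otherwise.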

Vasopressin V2 receptor = Vasopressin V2 receptor (Rattus norvegicus, UniProt Q00788); test: Inhibition of [3H]arginine vasopressin binding to rat kidney medulla Vasopressin V2 receptor; method in brief: as §1
Vasopressin V1 receptor = Vasopressin V1 receptor (Rattus norvegicus, UniProt P48974+P30560); test: Inhibition of [3H]arginine vasopressin binding to rat liver Vasopressin V1 receptor; method in brief: as §1
[1] = Solubility at 25 degree C and pH of 7.4; format: physicochemical; details: pH 7.4; read-out: S
[2] = target: T2, Oxytocin receptor (Rattus norvegicus) (UniProt P70536); test: Inhibition of binding of [3H]- oxytocin to rat uterine Oxytocin receptor; details: concentration not given here; method in brief: as §1
T2 sequence (whole entry): T1 sequence (P70536 whole entry)

[3] = target: Vasopressin V1 receptor (Rattus norvegicus) (UniProt P48974+P30560); test: Inhibition of binding of [3H]-arginine vasopressin to rat liver Vasopressin V1 receptor at a concentration of 10000 nM
[4] = target: Vasopressin V2 receptor (Rattus norvegicus) (UniProt Q00788); test: Inhibition of binding of [3H]-arginine vasopressin to rat kidney medulla Vasopressin V2 receptor at a concentration of 10000 nM
[5] = Solubility at 25 degree C and pH of 10.8; format: physicochemical; details: pH 10.8; read-out: S
[6] = Solubility at 25 degree C and pH of 5.0; format: physicochemical; details: pH 5; read-out: S
[7] = Solubility at 25 degree C and pH of 7.0; format: physicochemical; details: pH 7; read-out: S

Vasopressin V2 receptor, sequence (Q00788 whole entry): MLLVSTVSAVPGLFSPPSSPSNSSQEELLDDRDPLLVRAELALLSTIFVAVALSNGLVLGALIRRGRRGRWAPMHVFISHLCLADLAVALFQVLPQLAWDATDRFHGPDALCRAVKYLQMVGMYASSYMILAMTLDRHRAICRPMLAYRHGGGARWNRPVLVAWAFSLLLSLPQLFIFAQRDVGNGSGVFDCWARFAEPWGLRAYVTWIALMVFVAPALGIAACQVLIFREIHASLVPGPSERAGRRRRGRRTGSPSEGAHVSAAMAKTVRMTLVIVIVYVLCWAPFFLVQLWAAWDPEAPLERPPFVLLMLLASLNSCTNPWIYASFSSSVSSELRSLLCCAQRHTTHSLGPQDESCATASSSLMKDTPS
Vasopressin V2 receptor (Rattus norvegicus), sequence (Q00788 whole entry): as above
Vasopressin V1 receptor (Rattus norvegicus), sequence (P30560 whole entry, looked up): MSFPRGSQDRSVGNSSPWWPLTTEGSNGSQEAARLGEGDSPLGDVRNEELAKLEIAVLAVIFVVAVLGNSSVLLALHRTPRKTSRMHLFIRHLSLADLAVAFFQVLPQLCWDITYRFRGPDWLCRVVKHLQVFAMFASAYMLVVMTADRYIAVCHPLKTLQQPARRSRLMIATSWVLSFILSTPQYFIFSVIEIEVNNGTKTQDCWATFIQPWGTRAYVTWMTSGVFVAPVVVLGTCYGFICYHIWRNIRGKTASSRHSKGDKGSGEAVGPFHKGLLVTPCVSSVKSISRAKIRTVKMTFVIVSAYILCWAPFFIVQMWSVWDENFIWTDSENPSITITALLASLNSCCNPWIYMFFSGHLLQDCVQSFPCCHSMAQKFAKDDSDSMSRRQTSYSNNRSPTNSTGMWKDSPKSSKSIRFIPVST
Vasopressin V1 receptor (Rattus norvegicus), sequence (P48974 whole entry, looked up): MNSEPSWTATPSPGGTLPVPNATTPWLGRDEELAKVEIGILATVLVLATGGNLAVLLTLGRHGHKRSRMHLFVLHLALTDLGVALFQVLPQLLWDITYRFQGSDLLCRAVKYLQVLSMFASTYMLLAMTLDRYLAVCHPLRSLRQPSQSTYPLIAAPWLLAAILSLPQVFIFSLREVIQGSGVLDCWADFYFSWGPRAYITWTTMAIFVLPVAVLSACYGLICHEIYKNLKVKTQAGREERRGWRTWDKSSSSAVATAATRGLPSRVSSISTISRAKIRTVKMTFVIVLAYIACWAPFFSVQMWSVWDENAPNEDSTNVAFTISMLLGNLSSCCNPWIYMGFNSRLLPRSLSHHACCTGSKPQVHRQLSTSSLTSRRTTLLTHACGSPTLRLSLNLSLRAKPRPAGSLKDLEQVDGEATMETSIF

Ki (Oxytocin receptor)	Ki (Vasopressin V2 receptor)	Ki (Vasopressin V1 receptor)	SMILES	other results
83 nM	1600 nM	890 nM	CC[C@H](C)[C@@H]1NC(=O)[C@@H](Cc2ccccc2)NC(=O)[C@@H]2CCCN2C(=O)[C@@H](Cc2ccccc2)N(C)C(=O)[C@@H]2CCCCN2C(=O)[C@H]2CCCCN2C1=O	solubility [1]: 2 µg/mL (≈ 2.7 µM)
12000 nM	> 30000 nM	> 30000 nM	C[C@@H]1NC(=O)[C@@H](Cc2ccccc2)NC(=O)[C@@H]2CCCN2C(=O)[C@@H](Cc2ccccc2)N(C)C(=O)[C@@H]2CCCCN2C(=O)[C@H]2CCCCN2C1=O (cyclo(A[dPip][Pip][dNMeF]P[dF]))	
140 nM	4500 nM	1600 nM	CC[C@H](C)[C@@H]1NC(=O)[C@@H](Cc2ccccc2)NC(=O)[C@@H]2CCCN2C(=O)[C@@H](Cc2ccccc2)NC(=O)[C@@H]2CCCCN2C(=O)[C@H]2CCCCN2C1=O (cyclo(I[dPip][Pip][dF]P[dF]))	
8.1 nM	260 nM	3500 nM	CC[C@H](C)[C@@H]1NC(=O)[C@@H](Cc2c[nH]c3ccccc23)NC(=O)[C@@H]2CCCN2C(=O)[C@@H](Cc2ccccc2)N(C)C(=O)[C@@H]2CCCCN2C(=O)[C@H]2CCCCN2C1=O (cyclo(I[dPip][Pip][dNMeF]P[dW]))	
49 nM	250 nM	20000 nM	CCOc1ccc(C[C@H]2NC(=O)[C@@H]3CCCN3C(=O)[C@@H](Cc3ccccc3)N(C)C(=O)[C@@H]3CCCCN3C(=O)[C@H]3CCCCN3C(=O)[C@H]([C@@H](C)CC)NC2=O)cc1 (cyclo(I[dPip][Pip][dNMeF]P[dY](Et)))	
1400 nM	33000 nM	9300 nM	CC[C@H](C)[C@@H]1NC(=O)[C@@H](Cc2ccccc2)NC(=O)[C@@H]2CCCN2C(=O)[C@@H](Cc2ccccc2)N(C)C(=O)[C@@H]2CCCN2C(=O)[C@H]2CCCN2C1=O (cyclo([dNMeF]P[dF]I[dP]P))	

Second part, the compound before the results:

SMILES	Ki (Oxytocin receptor)	Ki (Vasopressin V2 receptor)	Ki (Vasopressin V1 receptor)	other results
CC[C@H](C)[C@@H]1NC(=O)[C@@H](Cc2ccc3ccccc3c2)NC(=O)[C@@H]2CCCN2C(=O)[C@@H](Cc2c[nH]cn2)NC(=O)[C@@H]2CCCCN2C(=O)[C@H]2CCCCN2C1=O	1.6 nM	320 nM	760 nM	
CC[C@H](C)[C@@H]1NC(=O)[C@@H](Cc2ccccc2)NC(=O)[C@@H]2CCCN2C(=O)[C@@H](C)N(C)C(=O)[C@@H]2CCCCN2C(=O)[C@H]2CCCCN2C1=O	490 nM	> 10000 nM	> 10000 nM	
CC[C@H](C)[C@@H]1NC(=O)[C@@H](Cc2c[nH]c3ccccc23)NC(=O)[C@@H]2CCCN2C(=O)[C@@H](Cc2ccccc2)N(C)C(=O)[C@H](CCCN)NC(=O)[C@H]2CCCCN2C1=O (cyclo(I[dPip][Orn][dNMeF]P[dW]))	49 nM	500 nM	1000 nM	
CC[C@H](C)[C@@H]1NC(=O)[C@@H](C)NC(=O)[C@@H]2CCCN2C(=O)[C@@H](Cc2ccccc2)NC(=O)[C@@H]2CCCCN2C(=O)[C@H]2CCCCN2C1=O (cyclo(I[dPip][Pip][dF]P[dA]))				inhibition [2]: 0%; inhibition [3]: 0%; inhibition [4]: 4%
CC[C@H](C)[C@@H]1NC(=O)[C@@H](Cc2c[nH]c3ccccc23)NC(=O)[C@@H]2CCCN2C(=O)[C@@H](Cc2c[nH]cn2)NC(=O)[C@@H]2CCCCN2C(=O)[C@H]2CCCCN2C1=O (cyclo(I[dPip][Pip][dH]P[dW]))		1800 nM	2200 nM	solubility [5]: 110 µg/mL (≈ 146 µM); solubility [6]: 2000 µg/mL (≈ 2650 µM)
CC[C@H](C)[C@@H]1NC(=O)[C@@H](Cc2ccccc2)NC(=O)[C@@H]2CCCN2C(=O)[C@@H](Cc2ccccc2)N(C)C(=O)[C@@H]2CCC=NN2C(=O)[C@H]2CCC=NN2C1=O (cyclo(I[dPiz(1,6-dehydro)][Piz(1,6-dehydro)][dNMeF]P[dF]))	7.3 nM			solubility [7]: 68 µg/mL (≈ 92 µM)
